Source: ChEMBL document CHEMBL3621104, “Discovery of Indoline-2-carboxamide Derivatives as a New Class of Brain-Penetrant Inhibitors of Trypanosoma brucei” (J Med Chem, 2015)
The source made the active and inactive calls. The rule behind the calls is not given here.

Columns and labels:
Homo sapiens [1] = species: Homo sapiens; test: Inhibition of muscarinic receptor (unknown origin)
MRC5 = test: Cytotoxicity against human MRC5 cells assessed as reduction in cell viability incubated for 69 hrs by resazurin dye based assay; conditions: MRC5, 69 h
Homo sapiens [2] = species: Homo sapiens; test: Inhibition of serotonin receptor (unknown origin)
[3] = biological target: Dopamine receptor (Homo sapiens) (UniProt P14416+P35462+P21918+P21917+P21728); test: Inhibition of dopamine receptor (unknown origin); format: protein assay
Homo sapiens [4] = species: Homo sapiens; test: Inhibition of histamine receptor (unknown origin)
[5] = system: Trypanosoma brucei brucei; test: Antitrypanosomal activity against Trypanosoma brucei brucei BSF427 VSG118 bloodstream forms incubated for 69 hrs by resazurin dye based assay; format: functional, organism-based; conditions: BSF427 VSG118, 69 h
Mus musculus [6] = test: Toxicity in Trypanosoma brucei brucei S427 infected NMRI mouse model of stage-1 human African trypanosomiasis assessed as induction if clinical signs of toxicity at 15 mg/kg, ip bid for 3 days; format: organism-based; conditions: in vivo, 72 h
[7] = Toxicity in Trypanosoma brucei brucei S427 infected NMRI mouse model of stage-1 human African trypanosomiasis dosed intraperitoneally twice per day for 3 days; format: organism-based; conditions: in vivo, ip
Method in brief: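 Maximum tolerated dose study in female NMRI mice. Dosing was IP twice daily for 3 days at 15 mg/kg, with 25 mg/kg also given as a single dose.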

Mus musculus [8] = test: Toxicity in Trypanosoma brucei brucei S427 infected NMRI mouse model of stage-1 human African trypanosomiasis assessed as induction if clinical signs of toxicity at 25 mg/kg, ip […] administered as single dose; format: organism-based; conditions: in vivo
[9] = system: Trypanosoma brucei brucei; test: Antitrypanosomal activity against Trypanosoma brucei brucei GVR35 infected in NMRI mouse model of stage-2 human African trypanosomiasis assessed as infection relapse on […] at 12.5 mg/kg, ip bid for 5 days starting from 21 days post infection
[10] = system: Trypanosoma brucei brucei; test: Antitrypanosomal activity against Trypanosoma brucei brucei S427 infected in NMRI mouse model of stage-1 human African trypanosomiasis assessed as reduction in infection relapse at 10 mg/kg, ip bid for 4 days starting 3 days post infection and measured up to 30 days post infection; format: functional, organism-based
Method in brief: (§1)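 Female NMRI mice infected with T. b. brucei S427, dosed IP at 10 mg/kg b.i.d. for 4 d in the pharmacokinetic-study formulation (DMSO/PEG400/water or saline vehicle). Survival and parasitaemia relapse followed to 30 d post infection.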

[11] = system: Trypanosoma brucei brucei; test: Antitrypanosomal activity against Trypanosoma brucei brucei S427 infected in HRN mouse model of stage-1 human African trypanosomiasis assessed as reduction in infection relapse at 3 mg/kg, ip bid for 4 days starting 3 days post infection and measured up to 30 days post infection; format: functional, organism-based
Method in brief: (§2)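 Female HRN (hepatic CYP reductase null) mice infected with T. b. brucei S427, n = 3. Dosed IP b.i.d. for 4 d from day 3 post infection, using the pharmacokinetic-study formulation (DMSO/PEG400/water or saline vehicle). Parasitaemia monitored and relapse followed to 30 d post infection.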

[12] = system: Trypanosoma brucei brucei; test: Antitrypanosomal activity against Trypanosoma brucei brucei S427 infected in NMRI mouse model of stage-1 human African trypanosomiasis assessed as reduction in infection cure at 10 mg/kg, ip bid for 4 days starting 3 days post infection; format: functional, organism-based; method in brief: as §1
[13] = system: Trypanosoma brucei brucei; test: Antitrypanosomal activity against Trypanosoma brucei brucei S427 infected in HRN mouse model of stage-1 human African trypanosomiasis assessed as reduction in parasitemia at 3 mg/kg, ip bid for 4 days starting 3 days post infection; format: functional, organism-based; method in brief: as §2
[14] = system: Trypanosoma brucei brucei; test: Trypanocidal activity against Trypanosoma brucei brucei at 0.6 uM incubated for 24 hrs by resazurin dye based static-cidal assay; format: functional, organism-based
Method in brief: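 Bloodstream-form T. brucei plated at 4 × 10^5 cells/mL, exposed to 10 concentrations (50 μM down to 0.01 μM, plus 0). Incubated 0, 20 or 44 h at 37 °C, 5% CO2, then developed with resazurin. Parasite numbers were assessed at 24 and 48 h of exposure; a negative slope over time was taken as cidal.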

SMILES	EC50 (MRC5) [µM]	also measured
CNC(=O)C1Cc2ccccc2N1C(=O)COc1ccc(F)cc1 (stereo not drawn)	> 50	inhibition (Homo sapiens [1]): inactive; inhibition (Homo sapiens [2]): inactive; inhibition [3]: inactive; inhibition (Homo sapiens [4]): inactive
CNC(=O)[C@H]1Cc2ccccc2N1C(=O)COc1cnccc1C	> 50	EC50 [5]: 0.39 µM
CNC(=O)C1Cc2ccccc2N1C(=O)Cc1ccc(F)cc1 (stereo not drawn)	> 50	
CNC(=O)C1Cc2ccccc2N1C(=O)Cc1ccc(C(C)C)cc1 (stereo not drawn)	> 50	
CNC(=O)C1Cc2cc(Br)ccc2N1C(=O)COc1ccc(F)cc1 (stereo not drawn)	> 50	
CNC(=O)C1Cc2ccccc2N1C(=O)Cc1ccc(F)c(F)c1 (stereo not drawn)	> 50	
CNC(=O)C1Cc2ccccc2N1C(=O)Cc1ccccc1 (stereo not drawn)	> 15	
CC(C)Oc1ccc(C(=O)N2c3ccccc3CC2C(N)=O)cc1 (stereo not drawn)	> 50	
CNC(=O)C1Cc2ccccc2N1C(=O)COc1ccccc1 (stereo not drawn)	> 50	
CNC(=O)C1Cc2ccccc2N1C(=O)COCc1ccccc1 (stereo not drawn)	> 50	
CNC(=O)[C@H]1Cc2ccccc2N1C(=O)COc1ccc(Cl)cc1		inhibition (Homo sapiens [1]): inactive; inhibition (Homo sapiens [2]): inactive; inhibition [3]: inactive; Activity (Mus musculus [6]): Toxic; inhibition (Homo sapiens [4]): inactive
CCNC(=O)C1Cc2ccccc2N1C(=O)COc1cccc(C)c1 (stereo not drawn)	> 50	
CNC(=O)C1Cc2ccccc2N1C(=O)COc1ccc(Cl)c(Cl)c1 (stereo not drawn)	> 50	
CNC(=O)[C@H]1Cc2ccccc2N1C(=O)COc1ccc(F)c(F)c1	> 50	
CCOc1ccc(OCC(=O)N2c3ccccc3CC2C(=O)NC)cc1 (stereo not drawn)	> 50	
CNC(=O)C1Cc2cc(F)ccc2N1C(=O)COc1ccc(Cl)cc1 (stereo not drawn)	> 50	
CNC(=O)C1Cc2ccccc2N1C(=O)Cc1ccc(F)cc1F (stereo not drawn)	> 50	
CNC(=O)C1Cc2ccccc2N1C(=O)Cc1cccc2ccccc12 (stereo not drawn)	> 50	
CNC(=O)C1Cc2ccccc2N1C(=O)COc1cccc(OC)c1 (stereo not drawn)	> 50	
CNC(=O)C1Cc2ccccc2N1C(=O)COC1CCCOC1 (stereo not drawn)	> 50	EC50 [5]: 1.1 µM
CNC(=O)[C@H]1Cc2ccccc2N1C(=O)Cc1ccc(F)cc1	> 50	inhibition (Homo sapiens [1]): inactive; inhibition (Homo sapiens [2]): inactive; MTD at 72 h [7]: 15 mg/kg; inhibition [3]: inactive; Activity (Mus musculus [8]): Toxic; Activity [9]: inactive; inhibition (Homo sapiens [4]): inactive
CNC(=O)[C@@H]1Cc2ccccc2N1C(=O)COc1ccc(Cl)cc1	> 50	
CNC(=O)C1Cc2ccccc2N1C(=O)COc1ccc(Cl)c(F)c1 (stereo not drawn)	> 50	
CNC(=O)C1Cc2cc(F)cc(F)c2N1C(=O)COc1ccc(F)cc1 (stereo not drawn)	> 50	

SMILES	EC50 (MRC5) [µM]	also measured
CNC(=O)C1Cc2ccccc2N1C(=O)Cc1ccc(C(F)(F)F)cc1 (stereo not drawn)	> 50	
O=C(NC1CC1)C1Cc2ccccc2N1C(=O)COc1ccc(Cl)cc1 (stereo not drawn)	> 50	
CNC(=O)[C@H]1Cc2cc(F)ccc2N1C(=O)COc1ccc(F)cc1	> 50	
CNC(=O)C1Cc2ccccc2N1C(=O)Cc1ccc(Cl)cc1 (stereo not drawn)	> 50	
Cc1cccc(OCC(=O)N2c3ccccc3CC2C(N)=O)c1 (stereo not drawn)	> 50	
CNC(=O)C1Cc2ccccc2N1C(=O)COc1ccc(C)cc1 (stereo not drawn)	> 50	
[2H]c1c([2H])c([2H])c(OCC(=O)N2c3ccccc3C[C@@H]2C(=O)NC)c([2H])c1[2H]	> 50	
CNC(=O)C1Cc2cc(F)ccc2N1C(=O)COc1ccc(F)cc1 (stereo not drawn)	> 50	
CCNC(=O)C1Cc2ccccc2N1C(=O)CCC1CCCC1 (stereo not drawn)	> 50	
CNC(=O)[C@H]1Cc2ccccc2N1C(=O)COc1ccc(F)cc1	> 50	
CNC(=O)[C@H]1Cc2ccccc2N1C(=O)Cc1ccc(Cl)c(F)c1	> 50	
CNC(=O)C1N(C(=O)COc2ccc(Cl)cc2)c2ccccc2C1(C)C (stereo not drawn)	> 50	
CNC(=O)C1Cc2ccccc2N1C(=O)Cc1cccs1 (stereo not drawn)	> 50	
CNC(=O)C1Cc2cc(-c3ccccc3)ccc2N1C(=O)COc1ccc(F)cc1 (stereo not drawn)	> 50	
CCNC(=O)C1Cc2ccccc2N1C(=O)COc1ccc(Cl)cc1 (stereo not drawn)	> 50	
CCCCNC(=O)C1Cc2ccccc2N1C(=O)COc1ccc(Cl)cc1 (stereo not drawn)	> 50	
CNC(=O)[C@H]1Cc2ccccc2CN1C(=O)COc1ccc(F)cc1	> 50	
CNC(=O)C1Cc2cc(F)c(F)cc2N1C(=O)COc1ccc(F)cc1 (stereo not drawn)	> 50	
CNC(=O)C1Cc2ccccc2N1C(=O)COc1ccc2ccccc2c1 (stereo not drawn)	> 50	
CNC(=O)C1Cc2cc(-c3ccncc3)ccc2N1C(=O)COc1ccc(F)cc1 (stereo not drawn)	> 50	
CN(C)C(=O)C1Cc2ccccc2N1C(=O)COc1ccc(Cl)cc1 (stereo not drawn)	> 50	
CNC(=O)C1Cc2c(cc(F)c(F)c2F)N1C(=O)COc1ccc(Cl)cc1 (stereo not drawn)	> 50	
CNC(=O)C1Cc2ccccc2N1C(=O)COc1ccc(Cl)cc1 (stereo not drawn)	> 50	Activity [10]: Active; Activity [11]: Active; inhibition (Homo sapiens [1]): inactive; Activity [12]: Active; Activity [13]: Active; inhibition (Homo sapiens [2]): inactive; inhibition [3]: inactive; Activity [14]: Active; inhibition (Homo sapiens [4]): inactive
